Tested on: healthy male subjects
Assay: Pharmaco-EEG
Type: in vivo, human
Conditions: 12-hour post-dose period
Outline: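 Continuous EEG was recorded from 21 electrodes placed by the 10–20 system, with mastoid electrodes replacing the earlobe ones. Recordings followed IPEG guidelines, twice pre-dose and at 0.5–10 h post-dose. Power spectra for Fz-Cz and Pz-O derivations were split into bands to give total band power (μV). Values were ln-transformed, analysed by MMRM over 12 h against pooled placebo, and back-transformed.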

CN1CCC23CCCCC2C1Cc1ccc(C(N)=O)cc13 (stereo not drawn) [ALKS 7119, (9α, 13α)‐17‐methylmorphinan‐3‐carboxamide]
Theta-power Pz-Oz, LSM CFB (75 mg single oral dose): 0.12 Hz | Theta-power Pz-Oz, estimate of difference compared to placebo (75 mg single oral dose): 0.05 [−0.20, 0.28] P = .69 Hz | Alpha-power Fz-Cz, LSM CFB (100 mg single oral dose): 0.06 Hz | Alpha-power Pz-Oz, LSM CFB (100 mg single oral dose): 0.12 Hz | Alpha-power Pz-Oz, estimate of difference compared to placebo (100 mg single oral dose): 0.02 [−0.23, 0.28] P = .85 Hz | Beta-power Fz-Cz, LSM CFB (100 mg single oral dose): 0.08 Hz | Beta-power Fz-Cz, estimate of difference compared to placebo (100 mg single oral dose): −0.03 [−0.25, 0.19] P = .77 Hz | Beta-power Pz-Oz, LSM CFB (100 mg single oral dose): 0.25 Hz | Beta-power Pz-Oz, estimate of difference compared to placebo (100 mg single oral dose): 0.12 [−0.07, 0.32] P = .22 Hz | Delta-power Fz-Cz, LSM CFB (100 mg single oral dose): −0.03 Hz | Delta-power Fz-Cz, estimate of difference compared to placebo (100 mg single oral dose): −0.13 [−0.34, 0.08] P = .22 Hz | Delta-power Pz-Oz, LSM CFB (100 mg single oral dose): 0.08 Hz | Delta-power Pz-Oz, estimate of difference compared to placebo (100 mg single oral dose): 0.02 [−0.21, 0.25] P = .89 Hz | Gamma-power Fz-Cz, LSM CFB (100 mg single oral dose): 0.1 Hz | Gamma-power Fz-Cz, estimate of difference compared to placebo (100 mg single oral dose): <−0.01 [−0.20, 0.21] P = .99 Hz | Gamma-power Pz-Oz, LSM CFB (100 mg single oral dose): 0.27 Hz | Gamma-power Pz-Oz, estimate of difference compared to placebo (100 mg single oral dose): 0.06 [−0.19, 0.32] P = .63 Hz | Theta-power Fz-Cz, LSM CFB (100 mg single oral dose): 0.03 Hz | Theta-power Fz-Cz, estimate of difference compared to placebo (100 mg single oral dose): −0.04 [−0.27, 0.19] P = .72 Hz | Theta-power Pz-Oz, LSM CFB (100 mg single oral dose): 0.14 Hz | Theta-power Pz-Oz, estimate of difference compared to placebo (100 mg single oral dose): 0.08 [−0.16, 0.30] P = .56 Hz | Alpha-power Fz-Cz, LSM CFB (125 mg single oral dose): 0.05 Hz | Alpha-power Fz-Cz, estimate of difference compared to placebo (125 mg single oral dose): −0.17 [−1.24,‐.89] P = .75 Hz | Alpha-power Pz-Oz, LSM CFB (125 mg single oral dose): 0.11 Hz | Alpha-power Pz-Oz, estimate of difference compared to placebo (125 mg single oral dose): 0.01 [−0.25, 0.27] P = .93 Hz | Beta-power Fz-Cz, LSM CFB (125 mg single oral dose): 0.12 Hz | Beta-power Fz-Cz, estimate of difference compared to placebo (125 mg single oral dose): 0.01 [−0.21, 0.23] P = .93 Hz | Beta-power Pz-Oz, LSM CFB (125 mg single oral dose): 0.14 Hz | Beta-power Pz-Oz, estimate of difference compared to placebo (125 mg single oral dose): 0.02 [−0.18, 0.22] P = .87 Hz | Delta-power Fz-Cz, LSM CFB (125 mg single oral dose): 0.09 Hz | Delta-power Fz-Cz, estimate of difference compared to placebo (125 mg single oral dose): −0.01 [0.22, 0.20] P = .90 Hz | Delta-power Pz-Oz, LSM CFB (125 mg single oral dose): 0.22 Hz | Delta-power Pz-Oz, estimate of difference compared to placebo (125 mg single oral dose): 0.15 [−0.08, 0.39] P = .19 Hz | Gamma-power Fz-Cz, LSM CFB (125 mg single oral dose): 0.12 Hz | Gamma-power Fz-Cz, estimate of difference compared to placebo (125 mg single oral dose): 0.02 [−0.18, 0.22] P = .85 Hz | Gamma-power Pz-Oz, LSM CFB (125 mg single oral dose): 0.12 Hz | Gamma-power Pz-Oz, estimate of difference compared to placebo (125 mg single oral dose): −0.09 [−0.35, 0.17] P = .49 Hz | Theta-power Fz-Cz, LSM CFB (125 mg single oral dose): 0.1 Hz | Theta-power Fz-Cz, estimate of difference compared to placebo (125 mg single oral dose): 0.03 [−0.20, 0.25] P = .82 Hz | Theta-power Pz-Oz, LSM CFB (125 mg single oral dose): 0.15 Hz | Theta-power Pz-Oz, estimate of difference compared to placebo (125 mg single oral dose): 0.08 [−0.15, 0.31] P = .50 Hz | Alpha-power Fz-Cz, LSM CFB (150 mg single oral dose): 0.15 Hz | Alpha-power Pz-Oz, LSM CFB (150 mg single oral dose): −0.07 Hz | Alpha-power Pz-Oz, estimate of difference compared to placebo (150 mg single oral dose): −0.17 [−0.43, 0.09] P = .19 Hz | Beta-power Fz-Cz, LSM CFB (150 mg single oral dose): 0.11 Hz | Beta-power Fz-Cz, estimate of difference compared to placebo (150 mg single oral dose): −0.01 [−0.22, 0.22] P = .97 Hz | Beta-power Pz-Oz, LSM CFB (150 mg single oral dose): −0.07 Hz | Beta-power Pz-Oz, estimate of difference compared to placebo (150 mg single oral dose): −0.19 [−0.39, 0.01] P = .06 Hz | Delta-power Fz-Cz, LSM CFB (150 mg single oral dose): −0.08 Hz | Delta-power Fz-Cz, estimate of difference compared to placebo (150 mg single oral dose): −0.19 [−0.41, 0.03] P = .08 Hz | Delta-power Pz-Oz, LSM CFB (150 mg single oral dose): 0.02 Hz | Delta-power Pz-Oz, estimate of difference compared to placebo (150 mg single oral dose): −0.04 [−0.27, 0.19] P = .71 Hz | Gamma-power Fz-Cz, LSM CFB (150 mg single oral dose): 0.14 Hz | Gamma-power Fz-Cz, estimate of difference compared to placebo (150 mg single oral dose): 0.04 [−0.16, 0.24] P = .71 Hz | Gamma-power Pz-Oz, LSM CFB (150 mg single oral dose): 0.09 Hz | Gamma-power Pz-Oz, estimate of difference compared to placebo (150 mg single oral dose): −0.12 [−0.37, 0.14] P = .37 Hz | Theta-power Fz-Cz, LSM CFB (150 mg single oral dose): 0 Hz | Theta-power Fz-Cz, estimate of difference compared to placebo (150 mg single oral dose): −0.07 [−0.31, 0.16] P = .54 Hz | Theta-power Pz-Oz, LSM CFB (150 mg single oral dose): 0 Hz | Theta-power Pz-Oz, estimate of difference compared to placebo (150 mg single oral dose): −0.07 [−0.31, 0.16] P = .53 Hz | Alpha-power Fz-Cz, LSM CFB (175 mg single oral dose): 0.02 Hz | Alpha-power Fz-Cz, estimate of difference compared to placebo (175 mg single oral dose): −0.15 [−1.19, 0.9] P = .78 Hz | Alpha-power Pz-Oz, LSM CFB (175 mg single oral dose): −0.02 Hz | Alpha-power Pz-Oz, estimate of difference compared to placebo (175 mg single oral dose): −0.12 [−0.37, 0.14] P = .36 Hz | Beta-power Fz-Cz, LSM CFB (175 mg single oral dose): 0.08 Hz | Beta-power Fz-Cz, estimate of difference compared to placebo (175 mg single oral dose): −0.04 [−0.26, 0.18] P = .73 Hz | Beta-power Pz-Oz, LSM CFB (175 mg single oral dose): 0.01 Hz | Beta-power Pz-Oz, estimate of difference compared to placebo (175 mg single oral dose): −0.12 [−0.32, 0.08] P = .24 Hz | Delta-power Fz-Cz, LSM CFB (175 mg single oral dose): 0.09 Hz | Delta-power Fz-Cz, estimate of difference compared to placebo (175 mg single oral dose): −0.01 [−0.23, 0.20] P = .91 Hz | Delta-power Pz-Oz, LSM CFB (175 mg single oral dose): −0.07 Hz | Delta-power Pz-Oz, estimate of difference compared to placebo (175 mg single oral dose): −0.13 [−0.36, 0.11] P = .26 Hz | Gamma-power Fz-Cz, LSM CFB (175 mg single oral dose): 0.16 Hz | Gamma-power Fz-Cz, estimate of difference compared to placebo (175 mg single oral dose): 0.06 [−0.14, 0.26] P = .57 Hz | Gamma-power Pz-Oz, LSM CFB (175 mg single oral dose): 0.03 Hz | Gamma-power Pz-Oz, estimate of difference compared to placebo (175 mg single oral dose): −0.18 [−0.43, 0.08] P = .17 Hz | Theta-power Fz-Cz, LSM CFB (175 mg single oral dose): 0.08 Hz | Theta-power Pz-Oz, LSM CFB (175 mg single oral dose): −0.07 Hz | Theta-power Pz-Oz, estimate of difference compared to placebo (175 mg single oral dose): −0.14 [−0.37, 0.10] P = .25 Hz | Alpha-power Fz-Cz, LSM CFB (200 mg single oral dose): 0.01 Hz | Alpha-power Fz-Cz, estimate of difference compared to placebo (200 mg single oral dose): −0.28 [−1.39, 0.82] P = .61 Hz | Alpha-power Pz-Oz, LSM CFB (200 mg single oral dose): 0.24 Hz | Alpha-power Pz-Oz, estimate of difference compared to placebo (200 mg single oral dose): 0.14 [−0.11, 0.40] P = .27 Hz | Beta-power Fz-Cz, LSM CFB (200 mg single oral dose): 0.07 Hz | Beta-power Fz-Cz, estimate of difference compared to placebo (200 mg single oral dose): −0.05 [−0.27, 0.17] P = .67 Hz | Beta-power Pz-Oz, LSM CFB (200 mg single oral dose): 0.2 Hz | Beta-power Pz-Oz, estimate of difference compared to placebo (200 mg single oral dose): 0.07 [−0.12, 0.27] P = .46 Hz | Delta-power Fz-Cz, LSM CFB (200 mg single oral dose): 0.02 Hz | Delta-power Fz-Cz, estimate of difference compared to placebo (200 mg single oral dose): −0.08 [−0.29, 0.13] P = .45 Hz | Delta-power Pz-Oz, LSM CFB (200 mg single oral dose): 0.26 Hz | Delta-power Pz-Oz, estimate of difference compared to placebo (200 mg single oral dose): 0.20 [−0.04, 0.43] P = .10 Hz | Gamma-power Fz-Cz, LSM CFB (200 mg single oral dose): 0.21 Hz | Gamma-power Fz-Cz, estimate of difference compared to placebo (200 mg single oral dose): 0.11 [−0.09, 0.31] P = .29 Hz | Gamma-power Pz-Oz, LSM CFB (200 mg single oral dose): 0.31 Hz | Gamma-power Pz-Oz, estimate of difference compared to placebo (200 mg single oral dose): 0.11 [−0.15, 0.36] P = .40 Hz | Theta-power Fz-Cz, LSM CFB (200 mg single oral dose): 0.07 Hz | Theta-power Pz-Oz, LSM CFB (200 mg single oral dose): 0.25 Hz | Theta-power Pz-Oz, estimate of difference compared to placebo (200 mg single oral dose): 0.18 [−0.05, 0.41] P = .13 Hz
